Drawing on BindingDB's records for doi:10.1021/jm00077a002 (Merck Research Laboratories, 1994), this text covers IC50 for 1 compound.

Structures are written as SMILES. pIC50: −log10 of the molar value.

As a reminder, the pIC50 is −log10 of the IC50, conventionally taken in molar units. A higher pIC50 goes with a low IC50.

The target of experiment [1] is T1, Vasopressin V1a/V1b receptor (Rattus norvegicus, UniProt P30560+P48974). The experiment can be described thus: ChEBML_211079. The text has this:
(§1) Inhibition of radioligand [3H]AVP binding to the vasopressin V1 receptor in rat liver tissue

For a further experiment, the target named is Vasopressin V2 receptor (Rattus norvegicus, UniProt Q00788). The experiment can be described thus: Inhibition of radioligand [3H]-AVP binding to the vasopressin V2 receptor in rat kidney tissue. The method, boiled down:
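[3H]AVP (80–90 Ci/mmol) at 2 nM competed on crude membranes from male rat kidney medulla (V2 sites). Equilibrium 30 min at 30 °C in 100 mM Tris-HCl, 5 mM MgCl2, 0.1% BSA, 50 μM PMSF, 50 μg/mL bacitracin, pH 8.0. Nonspecific binding with 10 μM unlabeled AVP. Glass-fiber filtration. IC50 by linear regression of % inhibition vs log concentration, seven concentrations.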

Experiment [2] has as its target T2, Oxytocin receptor (Rattus norvegicus, UniProt P70536).
T2 sequence (P70536 whole entry): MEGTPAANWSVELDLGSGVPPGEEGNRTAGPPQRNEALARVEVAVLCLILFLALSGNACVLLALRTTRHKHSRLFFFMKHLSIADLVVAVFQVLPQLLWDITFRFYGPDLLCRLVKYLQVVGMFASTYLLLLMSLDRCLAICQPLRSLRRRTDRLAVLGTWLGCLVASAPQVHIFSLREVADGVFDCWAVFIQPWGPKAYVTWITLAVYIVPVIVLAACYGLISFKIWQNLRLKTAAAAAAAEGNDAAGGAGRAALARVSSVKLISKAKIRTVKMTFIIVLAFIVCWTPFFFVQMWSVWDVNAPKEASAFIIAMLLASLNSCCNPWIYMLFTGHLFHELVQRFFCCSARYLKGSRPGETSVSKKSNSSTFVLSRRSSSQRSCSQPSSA
The experiment can be described thus: ChEBML_145031. From the text: Tested against rat uterine OT receptor

Experiment [3] has as its target T2, Oxytocin receptor. The experiment can be described thus: Inhibition of radioligand [3H]oxytocin binding at the oxytocin (OT) receptor in rat uterine tissue. In short, it runs like this: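 Uteri taken from rats given diethylstilbestrol dipropionate (0.3 mg/kg ip, 18–24 h before), crude membranes. 1 nM [3H]OT (30–60 Ci/mmol), equilibrium 60 min at 22 °C in 50 mM Tris-HCl, 5 mM MgCl2, 0.1% BSA, pH 7.4. Nonspecific binding with 1 mM unlabeled OT. Filtered on glass fiber. Initial single-concentration screen, then IC50 from seven concentrations by linear regression.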

Experiment [4] concerns the target T1, Vasopressin V1a/V1b receptor. The experiment is described as §1. In short, it runs like this: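 Crude membranes from male rat liver (V1 sites) competed with 1 nM [3H]AVP (80–90 Ci/mmol). Equilibrium 30 min, 30 °C, buffer 100 mM Tris-HCl, 5 mM MgCl2, 0.1% BSA, 50 μM PMSF, 50 μg/mL bacitracin, pH 8.0. 10 μM unlabeled AVP for nonspecific binding. Filtration through glass-fiber filters. IC50 from linear regression over seven concentrations.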

T1 sequence (P30560 whole entry): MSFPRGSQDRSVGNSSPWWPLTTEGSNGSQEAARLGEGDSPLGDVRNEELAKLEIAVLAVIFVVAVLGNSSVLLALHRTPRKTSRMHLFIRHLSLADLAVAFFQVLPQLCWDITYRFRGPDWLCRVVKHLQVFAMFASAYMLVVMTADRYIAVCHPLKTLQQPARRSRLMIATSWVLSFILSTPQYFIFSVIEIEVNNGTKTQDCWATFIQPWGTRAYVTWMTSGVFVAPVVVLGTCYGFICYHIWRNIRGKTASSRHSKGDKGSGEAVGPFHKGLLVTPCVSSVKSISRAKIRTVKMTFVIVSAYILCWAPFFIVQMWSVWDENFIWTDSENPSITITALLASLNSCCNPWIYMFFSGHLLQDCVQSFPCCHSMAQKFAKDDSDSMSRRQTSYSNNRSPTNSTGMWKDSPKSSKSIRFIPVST
T1 sequence (P48974 whole entry): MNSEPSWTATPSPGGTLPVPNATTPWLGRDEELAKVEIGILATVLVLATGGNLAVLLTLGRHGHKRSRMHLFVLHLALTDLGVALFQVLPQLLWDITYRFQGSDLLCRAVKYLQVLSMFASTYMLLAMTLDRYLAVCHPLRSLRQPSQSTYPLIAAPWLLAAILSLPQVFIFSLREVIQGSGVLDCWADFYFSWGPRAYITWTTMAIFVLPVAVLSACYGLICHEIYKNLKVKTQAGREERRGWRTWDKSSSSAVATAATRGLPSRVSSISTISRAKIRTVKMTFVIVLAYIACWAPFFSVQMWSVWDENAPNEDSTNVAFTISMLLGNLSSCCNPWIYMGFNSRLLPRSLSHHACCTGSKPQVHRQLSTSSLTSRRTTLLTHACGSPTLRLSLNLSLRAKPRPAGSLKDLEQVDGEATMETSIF
Chain of Vasopressin V2 receptor (Q00788 whole entry): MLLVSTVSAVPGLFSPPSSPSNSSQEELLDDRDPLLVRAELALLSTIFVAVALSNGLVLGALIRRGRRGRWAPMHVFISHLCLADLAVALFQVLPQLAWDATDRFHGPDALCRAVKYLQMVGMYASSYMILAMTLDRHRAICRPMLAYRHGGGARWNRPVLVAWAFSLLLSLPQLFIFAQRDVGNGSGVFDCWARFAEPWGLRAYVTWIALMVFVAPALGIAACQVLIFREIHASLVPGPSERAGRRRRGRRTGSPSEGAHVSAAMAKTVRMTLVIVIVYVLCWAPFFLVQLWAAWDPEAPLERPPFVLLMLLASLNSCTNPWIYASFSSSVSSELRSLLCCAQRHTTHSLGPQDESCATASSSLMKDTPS

On to `CC1(C)[C@@H]2CC[C@@]1(CS(=O)(=O)N1CCC3(CCc4ccccc43)CC1)[C@@H](n1c(O)c(Cc3cnc[nH]3)[nH]c1=O)C2` [3-[7,7-dimethyl-1-spiro[2,3-dihydro-1H-indene-1,4'-(hexahydropyridine)]-1-ylsulfonylmethyl-(1S,2S,4R)-bicyclo[2.2.1]hept-2-yl]-5-(1H-4-imidazolylmethyl)tetrahydro-1H-2,4-imidazoledione], for which the pIC50 in experiment [1] was 6.38; at Vasopressin V2 receptor it was 5.82; on Oxytocin receptor [2] it was 7.89; at Oxytocin receptor [3] it was 7.89; in experiment [4], 6.38.
